These results are taken from ChEMBL document CHEMBL4000145, “Discovery and Optimization of a Porcupine Inhibitor” (J Med Chem, 2015).

SMILES strings stand for the structures. In brackets after ≈: the same amount, converted by molar mass. Activity calls are given as the source filed them. The rule behind the calls is not given here. Where only a bound is given, the exact number is not on record here.

In series [1] the test system is Mus musculus. Kind of series: Antitumor activity in Balb/c mouse MMTV-Wnt1 model assessed as tumor growth inhibition at 1 mg/kg administered once daily for 14 days via oral gavage relative to vehicle treated control. Type of series: functional. The settings on record: 336 h, read-out: TGI. The gist of the method:
(§1)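 Orthotopic MMTV-Wnt1 tumor fragments implanted in mammary fat pads of Balb/c nude mice. Dosing began 14 days later (day 1), with 10 mice per group and mean tumor volume 103–107 mm³. Oral gavage once daily for 14 days at 10 mL/kg in 50% PEG 400/deionized water. Doses were 1, 3 or 10 mg/kg. Caliper volumes gave %TGI versus vehicle at day 14. Statistics by one-way ANOVA with Dunnett's test.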

The nature of series [2]: AUC (0 to last) in mouse at 5 mg/kg, po. Type of series: ADME, organism-based. Also on record: dose 5 mg/kg, time 0 - last, route oral. The settings on record: in vivo.
The target in the next series is Cytochrome P450 3A4 (Homo sapiens, UniProt P08684). The series is described as follows: Inhibition of CYP3A4 (unknown origin).
A short description of series [3]: Half life in mouse at 1 mg/kg, iv. The settings on record: in vivo. Type of series: ADME, organism-based.
The nature of series [4]: Permeability of the compound at pH 7.4 by PAMPA assay. Type of series: physicochemical. The settings on record: read-out: permeability.
The nature of series [5]: Oral bioavailability in mouse at 5 mg/kg. Type of series: ADME, organism-based. The settings on record: in vivo.
In a further series the target is Cytochrome P450 2D6 (Homo sapiens, UniProt P10635). Kind of series: Inhibition of CYP2D6 (unknown origin).
Series [6] has as its system Mus musculus. Kind of series: Antitumor activity in Balb/c mouse MMTV-Wnt1 model assessed as tumor growth inhibition at 3 mg/kg administered once daily for 14 days via oral gavage relative to vehicle treated control. Type of series: functional. Conditions: 336 h, read-out: TGI. The gist of the method: as §1
Series [7] has as its system Mus musculus. The series is described as follows: Antitumor activity in Balb/c mouse MMTV-Wnt1 model assessed as tumor growth inhibition at 10 mg/kg administered once daily for 14 days via oral gavage relative to vehicle treated control. Type of series: functional. The settings on record: 336 h, read-out: TGI. The gist of the method:
as §1

Series [8] is described as follows: Cmax in mouse at 5 mg/kg, po. Type of series: ADME, organism-based. Also on record: dose 5 mg/kg, route oral. The settings on record: in vivo.
Series [9] addresses T1, Protein-serine O-palmitoleoyltransferase porcupine (Homo sapiens, UniProt Q9H237).
T1 sequence (Q9H237 whole entry): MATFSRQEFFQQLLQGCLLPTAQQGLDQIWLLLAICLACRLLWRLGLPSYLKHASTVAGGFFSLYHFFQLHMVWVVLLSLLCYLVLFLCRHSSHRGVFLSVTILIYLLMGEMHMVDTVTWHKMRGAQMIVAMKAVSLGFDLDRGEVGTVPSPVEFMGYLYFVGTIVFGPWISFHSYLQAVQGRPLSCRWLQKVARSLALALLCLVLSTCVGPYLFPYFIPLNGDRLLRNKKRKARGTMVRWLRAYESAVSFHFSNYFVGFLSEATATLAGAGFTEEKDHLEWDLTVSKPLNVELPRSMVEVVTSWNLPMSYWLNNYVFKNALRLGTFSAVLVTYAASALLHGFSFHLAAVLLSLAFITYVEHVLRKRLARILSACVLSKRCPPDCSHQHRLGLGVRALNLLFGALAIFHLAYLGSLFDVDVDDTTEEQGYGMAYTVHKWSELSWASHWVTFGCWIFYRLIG
Kind of series: Inhibition of porcupine (unknown origin) expressed in HEK293-STF3A cells assessed as inhibition of Wnt signaling by measuring decrease in beta-catenin-mediated transcriptional activity after 24 hrs by Steady-Glo luciferase assay. Type of series: cell-based. The gist of the method:
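HEK293-STF3A cells, 2 × 10⁴ per well, incubated overnight at 37 °C. Serially diluted compound added at final 50 μM to 1.5 nM. After 1 day, Steady-Glo luciferase added for 10 min at room temperature and luminescence read. IC50 derived from the dilution series.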

Series [10] can be described thus: Intrinsic clearance in mouse liver microsomes. Conditions: read-out: CLH. Type of series: ADME, microsome. (Microsomes from liver hold many membrane-bound enzymes, among them those of drug oxidation.)
Series [11] concerns the target T2, Protein-serine O-palmitoleoyltransferase porcupine (Mus musculus) (UniProt Q9JJJ7).
T2 sequence (whole entry): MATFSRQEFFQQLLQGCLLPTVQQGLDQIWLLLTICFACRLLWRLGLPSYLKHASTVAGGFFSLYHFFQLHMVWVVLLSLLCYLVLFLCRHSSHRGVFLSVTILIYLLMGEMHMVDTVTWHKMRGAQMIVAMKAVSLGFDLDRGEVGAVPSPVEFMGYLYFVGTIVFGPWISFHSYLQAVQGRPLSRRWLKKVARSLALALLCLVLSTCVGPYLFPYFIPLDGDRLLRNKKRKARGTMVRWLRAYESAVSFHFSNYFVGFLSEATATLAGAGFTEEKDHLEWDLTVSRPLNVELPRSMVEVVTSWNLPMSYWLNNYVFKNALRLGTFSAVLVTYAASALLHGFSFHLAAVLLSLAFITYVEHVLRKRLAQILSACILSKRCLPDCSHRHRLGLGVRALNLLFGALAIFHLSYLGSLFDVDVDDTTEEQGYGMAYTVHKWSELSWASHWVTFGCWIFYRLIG
The settings on record: 0.2 to 625 nM.

The nature of series [12]: Thermodynamic solubility of the compound at pH 7.4. Type of series: physicochemical. The settings on record: buffer, read-out: Therm_solubility. The gist of the method: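 Compound at 500 μM from DMSO stock in pH 7.4 buffer, 1.0% DMSO. Incubated 18 h, then vacuum filtered. Filtrate mixed 1:1 with 1-propanol and quantified by UV spectroscopy.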
Series [13] relates to Mus musculus. The series is described as follows: Antitumor activity in Balb/c mouse MMTV-Wnt1 model assessed as tumor growth inhibition administered once daily for 14 days via oral gavage. Type of series: functional. The gist of the method:
as §1

In series [14] the target is T3, Protein-serine O-palmitoleoyltransferase porcupine (Homo sapiens) (UniProt Q9H237).
T3 sequence (whole entry): T1 sequence (Q9H237 whole entry)
The series is described as follows: Inhibition of PORCN-mediated V5-tagged Wnt3A palmitoylation in human HeLa cells at 100 nM measured after over night incubation by Western blot analysis. Type of series: cell-based. A digest of the protocol: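 HeLa cells seeded 3 × 10⁶ per 10 cm dish, overnight at 37 °C, then transfected with 5 μg pcDNA3.2/V5-Wnt3a. After 6 h, washed and given 100 μM ω-alkynyl palmitate in medium with 5% fatty-acid-free BSA plus compound (100 nM) or DMSO, overnight at 37 °C. From 600 μg lysate, V5-Wnt3a was immunoprecipitated and click-reacted with biotin azide. Blot read-outs: anti-V5/anti-mouse Dylight 680 for total, streptavidin-Dylight 800 for acylated.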

A further series relates to HT-1080. The series is described as follows: Inhibition of luciferase expression in human HT1080 cells after 24 hrs. Type of series: functional, cell-based. A digest of the protocol: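 HT1080 cells seeded at 150 000 per well a day before transfection. Transfected with control or murine PORCN plasmid (100 ng) plus Wnt/β-catenin reporter (550 ng) and Wnt3a (50 ng). Treated with serial dilutions from 625 to 0.2 nM at 0.1% DMSO final. Luciferase measured in lysate 24 h post-transfection.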

Another series relates to HEK293. Kind of series: Inhibition of beta-catenin-mediated transcriptional activity in Wnt3A knock out HEK293-STF cells preincubated for 4 hrs followed by Wnt-3A conditioned medium addition measured after 24 hrs by Steady-Glo luciferase assay. The settings on record: Homo sapiens.
Series [15] can be described thus: Cytotoxicity against HEK293 cells assessed as cell viability after 1 day by CellTiter-Glo luminescent assay. Conditions: human. On the technique in general: Cellular ATP, detected with luciferase, serves as a proxy for viable cell number.
Series [16] can be described thus: Oral bioavailability in mouse. The settings on record: in vivo. Type of series: ADME, organism-based.

Cytochrome P450 3A4, sequence (P08684 whole entry): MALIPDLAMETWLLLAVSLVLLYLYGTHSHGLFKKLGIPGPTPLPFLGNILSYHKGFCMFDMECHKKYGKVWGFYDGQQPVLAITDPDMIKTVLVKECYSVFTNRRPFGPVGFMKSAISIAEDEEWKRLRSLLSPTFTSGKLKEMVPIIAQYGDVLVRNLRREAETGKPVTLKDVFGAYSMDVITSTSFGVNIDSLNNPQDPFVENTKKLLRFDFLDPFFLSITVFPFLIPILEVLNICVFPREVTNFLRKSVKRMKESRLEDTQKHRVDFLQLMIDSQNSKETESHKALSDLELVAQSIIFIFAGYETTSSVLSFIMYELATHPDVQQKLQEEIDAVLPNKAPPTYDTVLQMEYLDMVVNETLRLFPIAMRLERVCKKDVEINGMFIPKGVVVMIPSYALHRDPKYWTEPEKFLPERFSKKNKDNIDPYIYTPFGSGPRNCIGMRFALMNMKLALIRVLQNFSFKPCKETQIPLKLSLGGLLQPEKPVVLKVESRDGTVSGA
Cytochrome P450 2D6, sequence (P10635 whole entry): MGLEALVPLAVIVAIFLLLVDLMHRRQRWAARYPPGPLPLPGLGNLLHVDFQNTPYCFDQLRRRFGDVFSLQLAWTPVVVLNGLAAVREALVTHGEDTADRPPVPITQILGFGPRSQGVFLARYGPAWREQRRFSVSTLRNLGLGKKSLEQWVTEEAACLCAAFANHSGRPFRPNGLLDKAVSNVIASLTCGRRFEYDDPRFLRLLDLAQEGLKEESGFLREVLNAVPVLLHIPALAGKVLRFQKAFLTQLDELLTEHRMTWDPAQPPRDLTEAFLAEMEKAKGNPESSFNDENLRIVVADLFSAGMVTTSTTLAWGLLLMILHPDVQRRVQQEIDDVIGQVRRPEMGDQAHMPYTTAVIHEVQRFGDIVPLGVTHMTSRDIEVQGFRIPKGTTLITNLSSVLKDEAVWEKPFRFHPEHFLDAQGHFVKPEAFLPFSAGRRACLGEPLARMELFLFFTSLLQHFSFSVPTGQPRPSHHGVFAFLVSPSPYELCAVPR

With `C[C@H](Nc1ccc(-c2ccnn2C)nc1)C(=O)Nc1ccc(-c2cccnc2)cn1`, the inhibition in vivo at 1 mg/kg in the series with Mus musculus [1] worked out at 50%. Moreover, in series [2], the AUC(0-t) (commonly exposure summed from dosing to a finite time, without extrapolation to infinity) was 12300 ng·h/mL. Besides, the IC50 (as a rule, the point on the concentration scale where inhibition reaches its midpoint) against Cytochrome P450 3A4 is above 20 µM; against Cytochrome P450 2D6, 8 µM; in series [9] it was 1 nM. The half-life – broadly, how long it takes for the measured level to halve – in series [3] was 114 min. The Papp in series [4] was 50.6 ×10⁻⁶ cm/s. For the same molecule, the bioavailability in [5] amounted to 106%. Also, the inhibition in vivo at 3 mg/kg in the series with Mus musculus [6] worked out at 71%. Moreover, the inhibition in vivo at 10 mg/kg with Mus musculus [7] was 91%. Further, the Cmax (in general, the maximum level reached in the sampled fluid or tissue) in series [8] came out at 4270 ng/mL. Also, the microsomal CLint in series [10] stood at 8 µL/min/mg. Besides, the inhibition result in series [11] and in [14] was “Active” throughout. Besides, the solubility thermodynamic in series [12] turned out to be 72.5 µg/mL (≈ 181 µM). In addition, in the series on Mus musculus [13], the TGI entry is “Dose-dependent effect”. The inhibition result with HT-1080 was “Dose-dependent effect”.

Consider `O=C(COc1ccc(-c2cnco2)cc1)Nc1ccc(-c2ccccc2)cc1`, for which the IC50 against Cytochrome P450 3A4 is above 20 µM; against Cytochrome P450 2D6, above 20 µM; in [9], 42 nM.

As for `C[C@@H](Oc1ccc(-n2ccnc2)cc1)C(=O)Nc1ccc(-c2ccccc2)cc1`, the IC50 in series [9] came out at 130 nM. The microsomal CLint in series [10] was determined as 63 µL/min/mg. Besides, the inhibition entry in series [14] was “Active”.

For the molecule `C[C@H](Nc1ccc(-c2ccnn2C)nc1)C(=O)Nc1ccc(-c2ccccc2)cn1`, the IC50 at Cytochrome P450 3A4 is above 20 µM; at Cytochrome P450 2D6, above 20 µM; in [9] it was 1 nM. Besides, in series [4], the Papp was 113 ×10⁻⁶ cm/s. In series [10], the microsomal CLint came out at 8 µL/min/mg. Further, the solubility thermodynamic in series [12] turned out to be 4 µg/mL (≈ 10 µM).

For the molecule `O=C(CNc1ccc(-n2ccnc2)cc1)Nc1ccc(-c2ccccc2)cc1`, the IC50 in series [9] is 30 nM. In series [10], the microsomal CLint came out at 11 µL/min/mg.

Turning to `O=C(Nc1ccc(-c2ccccc2)cc1)[C@@H]1CCCN1c1ccc(-n2ccnc2)cc1`, the IC50 in series [9] was 40 nM. For the same molecule, the microsomal CLint in series [10] was determined as 18 µL/min/mg.

Consider `O=C(COc1ccc(-n2cccc2)cc1)Nc1ccc(-c2ccccc2)cc1`, for which the IC50 in series [9] was above 50000 nM.

`Cn1nccc1-c1ccc(OCC(=O)Nc2ccc(-c3ccccc3)cc2)cc1`: the figures for the IC50 (against Cytochrome P450 3A4; on Cytochrome P450 2D6; in [9]) were above 20 µM, above 20 µM and 4 nM, respectively.

`Cc1nccn1-c1ccc(OCC(=O)Nc2ccc(-c3ccccc3)cc2)cc1`: the results for the IC50 (against Cytochrome P450 3A4; against Cytochrome P450 2D6; in [9]) were 5.2 µM, 1.9 µM and 2 nM, respectively.

As for `C[C@H](Oc1ccc(-n2ccnc2)cc1)C(=O)Nc1ccc(-c2ccccc2)cc1`, in series [9], the concentration for half-maximal inhibition (IC50) came out at 7 nM. Further, in [10], the microsomal CLint worked out at 85 µL/min/mg.

On to `C[C@H](Nc1ccc(-n2ccnc2)cc1)C(=O)Nc1ccc(-c2ccccc2)cn1`, for which the IC50 in series [9] came out at 5 nM. For the same molecule, the microsomal CLint in series [10] was 3.5 µL/min/mg.

Turning to `O=C(COc1ccc(-n2ccnc2)cc1)Nc1ccc(-c2ccccc2)cc1`, in series [4], the Papp is below 1 ×10⁻⁶ cm/s. For the same molecule, the figures for the IC50 (in the series with HEK293; in series [9]) were above 30 µM and 15 to 19 nM, respectively. Besides, the CC50 – broadly, the concentration at which the toxic effect on the cells reaches its halfway point – at 24 h in series [15] is above 50 µM. Moreover, the bioavailability in [16] is below 1%. In addition, in series [10], the microsomal CLint was found to be 37 µL/min/mg. In addition, the solubility thermodynamic in series [12] is below 1 µg/mL. In series [14], the inhibition result was “Active”.

On to `O=C(Nc1ccc(-c2ccccc2)cc1)[C@H]1CCCN1c1ccc(-n2ccnc2)cc1`, for which the IC50 in series [9] stood at 33000 nM.

Turning to `O=C(COc1ccc(-c2ccn[nH]2)cc1)Nc1ccc(-c2ccccc2)cc1`, the IC50 in series [9] is above 50000 nM.

In the case of `C[C@H](Nc1ccc(-c2ccnn2C)nc1)C(=O)Nc1ccc(-c2cccnc2)nc1`, the IC50 was above 20 µM on Cytochrome P450 3A4, 3.3 µM against Cytochrome P450 2D6 and 10 nM in series [9]. For the same molecule, the Papp in series [4] is 26.8 ×10⁻⁶ cm/s. Moreover, in series [10], the microsomal CLint amounted to 8 µL/min/mg. Also, the solubility thermodynamic in series [12] amounted to 102 µg/mL (≈ 255 µM).

Consider `C[C@@H](Nc1ccc(-n2ccnc2)cc1)C(=O)Nc1ccc(-c2ccccc2)cn1`, for which the IC50 in [9] was 689 nM. Also, the microsomal CLint in [10] amounted to 12 µL/min/mg.
